Active and inactive are the calls of the source. The calls are words filed in the database; no cut-off is given here.
Tests used:
Plasmodium falciparum [1] = assay: Antimalarial activity against chloroquine-sensitive Plasmodium falciparum 3D7 infected in […] after 72 hrs by SYBR Green I-based fluorescence method; type: functional, organism-based; conditions: 3D7, 72 h
[2] = Selectivity ratio of IC50 for human cathepsin E to IC50 for Plasmodium falciparum plasmepsin-2
[3] = Selectivity ratio of IC50 for human cathepsin D to IC50 for Plasmodium falciparum plasmepsin-2
[4] = Selectivity ratio of IC50 for human BACE1 to IC50 for Plasmodium falciparum plasmepsin-2
[5] = target: Plasmepsin V (Plasmodium falciparum (isolate 3D7)) (UniProt Q8I6Z5); assay: Inhibition of Plasmodium falciparum […] plasmepsin-5 using DABCYL-GNKRTLAQKQG-EDANS as substrate measured every 15 mins of 75 mins by fluorescence assay
Sequence of Plasmepsin V (Plasmodium falciparum (isolate 3D7)) (Q8I6Z5 whole entry, looked up): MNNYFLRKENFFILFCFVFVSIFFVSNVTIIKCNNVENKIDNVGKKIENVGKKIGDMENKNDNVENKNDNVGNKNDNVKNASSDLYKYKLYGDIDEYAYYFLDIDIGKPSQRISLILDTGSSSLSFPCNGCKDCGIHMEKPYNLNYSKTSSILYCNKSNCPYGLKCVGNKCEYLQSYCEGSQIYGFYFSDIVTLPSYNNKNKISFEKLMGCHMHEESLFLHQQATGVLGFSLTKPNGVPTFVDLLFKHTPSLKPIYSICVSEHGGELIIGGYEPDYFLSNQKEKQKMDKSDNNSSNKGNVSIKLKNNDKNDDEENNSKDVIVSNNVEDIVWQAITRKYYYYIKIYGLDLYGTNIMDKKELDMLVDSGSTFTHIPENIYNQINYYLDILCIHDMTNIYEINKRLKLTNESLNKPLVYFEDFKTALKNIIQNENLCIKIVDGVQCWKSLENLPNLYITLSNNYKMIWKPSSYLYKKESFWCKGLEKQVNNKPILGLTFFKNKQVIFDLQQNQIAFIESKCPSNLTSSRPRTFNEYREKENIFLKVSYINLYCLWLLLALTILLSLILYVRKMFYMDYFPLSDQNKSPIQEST

[6] = Plasma concentration in Plasmodium chabaudi ASS infected NIH mouse at 100 mg/kg, po qd measured 6 hrs after post last dose on day 3; type: ADME, organism-based; design: dose 100 mg/kg, route oral
Summary of the method: (§1)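 P. chabaudi-infected mice were dosed orally once daily for four days, starting four hours post-infection. Plasma compound levels were measured at 1, 6 and 24 h after the last dose on Day 3.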

[7] = Plasma concentration in Plasmodium chabaudi ASS infected NIH mouse at 100 mg/kg, po qd measured 24 hrs after post last dose on day 3; type: ADME, organism-based; design: dose 100 mg/kg, route oral; summary of the method: as §1
[8] = Plasma concentration in Plasmodium chabaudi ASS infected NIH mouse at 100 mg/kg, po qd measured 1 hr after post last dose on day 3; type: ADME, organism-based; design: dose 100 mg/kg, route oral; summary of the method: as §1
Plasmodium chabaudi = assay: Antimalarial activity against Plasmodium chabaudi ASS infected in NIH mouse assessed as inhibition of parasitemia at 100 mg/kg, po qd for 4 days; type: functional; conditions: 96 h
Summary of the method: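 Mice infected with P. chabaudi were given oral doses once daily for four days, starting four hours after infection. Parasitemia was read on Day 4 postinoculation and expressed as percent inhibition of parasitemia.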

Cytochrome P450 3A4 = Cytochrome P450 3A4 (Homo sapiens, UniProt P08684); assay: Inhibition of human recombinant CYP3A4 after 30 mins; type: ADME; conditions: recombinant enzyme, 0.5 h
Sequence of Cytochrome P450 3A4 (P08684 whole entry): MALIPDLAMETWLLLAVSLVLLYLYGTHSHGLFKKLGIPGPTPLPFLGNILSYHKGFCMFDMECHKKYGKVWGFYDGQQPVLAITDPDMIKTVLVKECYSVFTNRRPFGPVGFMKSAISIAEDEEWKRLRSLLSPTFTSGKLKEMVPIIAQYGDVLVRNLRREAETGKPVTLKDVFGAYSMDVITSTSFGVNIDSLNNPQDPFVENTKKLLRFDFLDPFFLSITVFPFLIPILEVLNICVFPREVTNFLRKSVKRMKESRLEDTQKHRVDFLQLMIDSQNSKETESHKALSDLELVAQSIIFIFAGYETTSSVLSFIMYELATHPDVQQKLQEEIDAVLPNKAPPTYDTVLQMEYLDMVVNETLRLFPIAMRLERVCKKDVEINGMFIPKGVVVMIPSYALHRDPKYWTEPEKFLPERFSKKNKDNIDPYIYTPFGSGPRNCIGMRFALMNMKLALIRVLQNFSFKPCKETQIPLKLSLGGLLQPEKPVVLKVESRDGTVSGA

Cytochrome P450 2C19 = Cytochrome P450 2C19 (Homo sapiens, UniProt P33261); assay: Inhibition of human recombinant CYP2C19 after 30 mins; type: ADME; conditions: recombinant enzyme, 0.5 h
Sequence of Cytochrome P450 2C19 (P33261 whole entry): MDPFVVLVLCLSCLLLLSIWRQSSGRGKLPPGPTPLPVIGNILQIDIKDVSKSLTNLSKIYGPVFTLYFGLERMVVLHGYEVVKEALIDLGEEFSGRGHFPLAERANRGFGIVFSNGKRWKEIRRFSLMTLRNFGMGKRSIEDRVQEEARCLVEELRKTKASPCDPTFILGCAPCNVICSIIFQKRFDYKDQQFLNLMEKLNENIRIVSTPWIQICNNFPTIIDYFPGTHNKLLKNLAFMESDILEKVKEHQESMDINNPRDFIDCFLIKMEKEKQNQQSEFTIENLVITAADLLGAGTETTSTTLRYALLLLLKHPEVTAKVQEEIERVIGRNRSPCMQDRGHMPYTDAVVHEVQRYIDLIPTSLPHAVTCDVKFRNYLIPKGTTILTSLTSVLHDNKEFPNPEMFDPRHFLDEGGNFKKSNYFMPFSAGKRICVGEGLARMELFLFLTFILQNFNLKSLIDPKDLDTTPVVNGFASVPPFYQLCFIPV

Cytochrome P450 2D6 = Cytochrome P450 2D6 (Homo sapiens, UniProt P10635); assay: Inhibition of human recombinant CYP2D6 after 30 mins; type: ADME; conditions: recombinant enzyme, 0.5 h
Sequence of Cytochrome P450 2D6 (P10635 whole entry): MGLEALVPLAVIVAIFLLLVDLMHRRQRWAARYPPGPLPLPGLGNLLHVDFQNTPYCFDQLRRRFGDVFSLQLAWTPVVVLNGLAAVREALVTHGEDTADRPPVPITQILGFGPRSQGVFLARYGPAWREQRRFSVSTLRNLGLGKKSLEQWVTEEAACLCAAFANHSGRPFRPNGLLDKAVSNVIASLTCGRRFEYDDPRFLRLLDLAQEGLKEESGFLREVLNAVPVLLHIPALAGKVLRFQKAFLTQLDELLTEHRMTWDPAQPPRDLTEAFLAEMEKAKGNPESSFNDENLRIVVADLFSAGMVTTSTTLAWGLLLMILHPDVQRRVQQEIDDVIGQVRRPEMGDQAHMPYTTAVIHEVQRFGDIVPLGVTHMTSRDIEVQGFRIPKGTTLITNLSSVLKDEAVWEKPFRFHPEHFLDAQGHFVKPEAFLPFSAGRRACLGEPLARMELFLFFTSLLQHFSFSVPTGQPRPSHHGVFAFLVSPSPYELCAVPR

Cytochrome P450 2C9 = Cytochrome P450 2C9 (Homo sapiens, UniProt P11712); assay: Inhibition of human recombinant CYP2C9 after 30 mins; type: ADME; conditions: recombinant enzyme, 0.5 h
Sequence of Cytochrome P450 2C9 (P11712 whole entry): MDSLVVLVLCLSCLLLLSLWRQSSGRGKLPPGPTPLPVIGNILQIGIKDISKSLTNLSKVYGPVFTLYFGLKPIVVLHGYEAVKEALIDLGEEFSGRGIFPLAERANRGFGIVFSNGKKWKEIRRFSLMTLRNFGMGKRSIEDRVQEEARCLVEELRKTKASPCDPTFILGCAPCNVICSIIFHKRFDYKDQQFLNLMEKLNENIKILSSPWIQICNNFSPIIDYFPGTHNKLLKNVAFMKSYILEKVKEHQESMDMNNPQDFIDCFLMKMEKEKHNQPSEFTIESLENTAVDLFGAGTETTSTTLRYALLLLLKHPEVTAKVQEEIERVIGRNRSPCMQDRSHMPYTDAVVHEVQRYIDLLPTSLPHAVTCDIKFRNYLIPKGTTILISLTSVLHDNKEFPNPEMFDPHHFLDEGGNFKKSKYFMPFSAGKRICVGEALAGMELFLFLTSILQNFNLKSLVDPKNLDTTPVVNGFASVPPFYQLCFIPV

Cytochrome P450 1A2 = target: T1, Cytochrome P450 1A2 (Homo sapiens, UniProt P05177); assay: Inhibition of human recombinant CYP1A2 after 30 mins; type: ADME; conditions: recombinant enzyme, 0.5 h
T1 sequence (P05177 whole entry): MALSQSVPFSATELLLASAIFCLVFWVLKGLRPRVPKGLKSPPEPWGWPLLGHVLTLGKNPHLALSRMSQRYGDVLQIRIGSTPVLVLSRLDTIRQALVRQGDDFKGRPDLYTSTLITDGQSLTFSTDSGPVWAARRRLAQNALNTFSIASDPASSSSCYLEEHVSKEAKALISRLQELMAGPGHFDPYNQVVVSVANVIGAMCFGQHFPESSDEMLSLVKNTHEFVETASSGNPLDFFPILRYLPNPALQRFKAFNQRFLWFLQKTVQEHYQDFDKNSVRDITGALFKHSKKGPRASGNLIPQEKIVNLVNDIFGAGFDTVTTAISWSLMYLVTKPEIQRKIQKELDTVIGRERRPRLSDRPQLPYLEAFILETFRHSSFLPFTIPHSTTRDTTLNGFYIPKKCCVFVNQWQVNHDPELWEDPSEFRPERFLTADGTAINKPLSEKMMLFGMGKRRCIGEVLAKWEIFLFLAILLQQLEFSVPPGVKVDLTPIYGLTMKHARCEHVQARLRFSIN

HepG2 = assay: Cytotoxicity against human HepG2 cells after 72 hrs; type: cell-based; conditions: hepg2, 72 h
Plasmodium falciparum [9] = assay: Antimalarial activity against chloroquine-sensitive Plasmodium falciparum 3D7 infected in […] after 48 hrs by SYBR Green I-based fluorescence method; type: functional, organism-based
Plasmodium falciparum [10] = assay: Antimalarial activity against chloroquine and pyrimethamine-resistant Plasmodium falciparum Dd2 infected in […] after 48 hrs by SYBR Green I-based fluorescence method; type: functional

SMILES | IC50 (Plasmodium falciparum [1]) [nM] | other results
N=C1NC(c2ccc(Cl)cc2)(c2ccc(Cl)cc2)C(=O)N1C1CCCCC1 | 1070 | 
CCCN1C(=N)NC(c2ccc(OC)cc2)(c2ccc(OC)cc2)C1=O | 1140 | 
COc1ccc(C2(c3cccc(-c4cccnc4)c3)NC(=N)N(C3CCCCC3)C2=O)cc1 (racemic) | 595 | 
COc1ccc(C2(c3ccc(OC)cc3)NC(=N)N(c3ccccc3)C2=O)cc1 | 100000 | 
COc1ccc(C2(c3ccc(OC)cc3)NC(=N)N(CC3CCOCC3)C2=O)cc1 | 463 | concentration at 6 h [6]: 3030 ng/mL; concentration at 24 h [7]: 123 ng/mL; concentration at 1 h [8]: 10400 ng/mL; inhibition in vivo at 100 mg/kg (Plasmodium chabaudi): 41%; inhibition (INH) (Cytochrome P450 3A4): Active; inhibition (INH) (Cytochrome P450 2C19): Not Active; inhibition (INH) (Cytochrome P450 2D6): Not Active; inhibition (INH) (Cytochrome P450 2C9): Not Active; inhibition (INH) (Cytochrome P450 1A2): Not Active; Activity (HepG2): Toxic; inhibition (Plasmodium falciparum [9]): Active; inhibition (Plasmodium falciparum [10]): Active
N=C1NC(c2ccccc2)(c2ccccc2)C(=O)N1Cc1ccccc1 | 8290 | 
COc1cccc(C2(c3cccc(-c4cccnc4)c3)NC(=N)N(C3CCCCC3)C2=O)c1 (racemic) | 787 | 
N=C1NC(c2ccc(OC(F)(F)F)cc2)(c2ccc(OC(F)(F)F)cc2)C(=O)N1C1CCCCC1 | 2200 | 
Cc1ccc(C2(c3ccc(C)cc3)NC(=N)N(C3CCCCC3)C2=O)cc1 | 1260 | 
COc1ccc(C2(c3ccc(OC)cc3)NC(=N)N(CCc3ccccc3)C2=O)cc1 | 2380 | 
N=C1NC(c2ccccc2)(c2cccc(OCc3ccccc3)c2)C(=O)N1C1CCCCC1 (racemic) | 641 | 

More lines, main results first:

IC50 (Plasmodium falciparum [1]) [nM] | SMILES | other results
725 | N=C1NC(c2cccc(-c3cccnc3)c2)(c2cccc(-c3cccnc3)c2)C(=O)N1C1CCCCC1 | 
512 | COc1ccc(C2(c3ccc(OC)cc3)NC(=N)N(CCCc3ccccc3)C2=O)cc1 | 
697 | COc1ccc(C2(c3ccc(OC)cc3)NC(=N)N(C3CCN(C)CC3)C2=O)cc1 | 
> 5000 | COc1ccc(C2(c3ccc(OC)cc3)NC(=N)N(C3CCNCC3)C2=O)cc1 | 
750 | N=C1NC(c2ccccc2)(c2cccc(-c3cccnc3)c2)C(=O)N1C1CCCCC1 (racemic) | Ratio IC50 [2]: 200; Ratio IC50 [3]: > 1000; Ratio IC50 [4]: > 1000; inhibition [5]: inactive
4110 | COc1ccc(C2(c3ccc(OC)cc3)NC(=N)N(C3CC3)C2=O)cc1 | 
1060 | N=C1NC(c2cccc(Cl)c2)(c2cccc(Cl)c2)C(=O)N1C1CCCCC1 | 
3850 | N=C1NC(c2ccccc2)(c2ccccc2)C(=O)N1C1CCCCC1 | 
722 | COc1ccc(C2(c3ccc(OC)cc3)NC(=N)N(C3CCC3)C2=O)cc1 | 
611 | COc1ccc(C2(c3ccc(OC)cc3)NC(=N)N(C3CCCC3)C2=O)cc1 | 
1810 | COc1ccc(C2(c3cccc(-c4ccccn4)c3)NC(=N)N(C3CCCCC3)C2=O)cc1 (racemic) | 

Source: ChEMBL document CHEMBL3108756, “Evaluation of aminohydantoins as a novel class of antimalarial agents” (ACS Med Chem Lett, 2014)
